Data from ChEMBL document CHEMBL3525925, “In vitro studies on the oxidative metabolism of 20(s)-ginsenoside Rh2 in human, monkey, dog, rat, and mouse liver microsomes, and human liver s9” (Drug Metab Dispos, 2012).

How the values were obtained:
[1] = tested on: Liver cytosol; test: Drug metabolism in human liver cytosol assessed as 26-carboxy,20(S)-Ginsenoside Rh2 formation at 10 uM by LC/MS analysis in presence of 50 uM disulfiram aldehyde dehydrogenase inhibitor; assay type: ADME
Summary of the method: (§1)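 Pooled human liver cytosol (1 mg/ml) with 2 mM NAD+ and inhibitor in 100 mM potassium phosphate pH 7.4; inhibitors given from DMSO, 0.1% v/v final. After 15 min preincubation at 37°C, started with 10 μM M1-1 or 26-aldehyde-Rh2. Run 60 min, stopped with ice-cold acetonitrile. Duplicates, uninhibited controls; M2-3 acid measured by LC/MSn.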

[2] = tested on: Liver cytosol; test: Drug metabolism in human liver cytosol assessed as 26-carboxy,20(S)-Ginsenoside Rh2 formation at 10 uM by LC/MS analysis in presence of 50 uM 4-methylpyrazole alcohol dehydrogenase inhibitor; assay type: ADME; summary of the method: as §1
[3] = tested on: Liver cytosol; test: Drug metabolism in human liver cytosol assessed as 26-carboxy,20(S)-Ginsenoside Rh2 formation at 10 uM by LC/MS analysis in presence of 100 uM raloxifene aldehyde oxidase inhibitor; assay type: ADME; details: in the assay text read “100 nM raloxifene” for “100 uM raloxifene”; summary of the method: as §1
[4] = tested on: Liver microsome; test: Drug level in beagle dog liver microsomes treated with 10 uM 20(S)-ginsenoside Rh2 for 60 mins by MS2 spectra; assay type: ADME, Canis lupus familiaris; details: 1 h
Summary of the method: (§2)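 Rh2 at 10 μM final (from methanol stock; 0.1% v/v methanol final) in 100 mM potassium phosphate pH 7.4 with 2 mM NADPH, open-to-air tubes at 37°C. 3 min preincubation, then started with liver microsomes or S9 at 1 mg/ml protein. Incubated 60 min, stopped with equal volume ice-cold acetonitrile. Controls lacked NADPH; duplicates. Metabolites detected by LC/ion-trap MSn.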

[5] = tested on: Liver; test: Drug level in human liver S9 fraction treated with 10 uM 20(S)-ginsenoside Rh2 for 60 mins by MS2 spectra; assay type: ADME, subcellular; details: s9, 1 h; summary of the method: as §2
[6] = target: Cytochrome P450 3A5 (Homo sapiens, UniProt P20815); test: Drug level in human recombinant CYP3A5 treated with 10 uM 20(S)-ginsenoside Rh2 for 60 mins by MS2 spectra; assay type: ADME; details: recombinant enzyme, 1 h
Chain of Cytochrome P450 3A5 (P20815 whole entry): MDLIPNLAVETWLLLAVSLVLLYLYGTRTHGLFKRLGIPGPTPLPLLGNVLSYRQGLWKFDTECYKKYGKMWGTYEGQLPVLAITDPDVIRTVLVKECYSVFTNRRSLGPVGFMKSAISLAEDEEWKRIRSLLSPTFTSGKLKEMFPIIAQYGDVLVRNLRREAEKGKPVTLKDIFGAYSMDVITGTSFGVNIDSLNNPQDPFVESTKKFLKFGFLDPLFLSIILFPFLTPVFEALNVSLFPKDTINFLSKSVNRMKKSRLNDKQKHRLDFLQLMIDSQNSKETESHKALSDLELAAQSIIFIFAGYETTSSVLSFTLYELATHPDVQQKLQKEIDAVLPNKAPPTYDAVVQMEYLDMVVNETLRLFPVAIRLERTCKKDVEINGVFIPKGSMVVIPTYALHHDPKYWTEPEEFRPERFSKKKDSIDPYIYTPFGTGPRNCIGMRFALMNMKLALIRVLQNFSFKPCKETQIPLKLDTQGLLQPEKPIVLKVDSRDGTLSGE
Summary of the method: (§3)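 Recombinant human P450 (50 nM) with 10 μM Rh2 under the microsomal conditions: 100 mM potassium phosphate pH 7.4, 2 mM NADPH, 37°C for 60 min. Stopped with equal volume ice-cold acetonitrile. Run in duplicate; products analysed by LC/ion-trap MSn.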

[7] = Drug level in cynomolgus monkey liver microsomes treated with 10 uM 20(S)-ginsenoside Rh2 for 60 mins by MS2 spectra; assay type: ADME, Macaca fascicularis; details: 1 h; summary of the method: as §2
[8] = tested on: Liver microsome; test: Retention time in human liver microsomes treated with 10 uM 20(S)-ginsenoside Rh2 by MS2 spectra; assay type: ADME
Summary of the method: (§4)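 Samples: incubation mixed with equal volume methanol, centrifuged at 14,000g for 5 min, dried under nitrogen at 40°C, reconstituted. Separated on Eclipse XDB-C18 (4.6 × 150 mm, 5 μm) at 0.5 ml/min. Gradient: 0.1% formic acid in methanol against 0.1% formic acid in 5 mM ammonium acetate, 70% to 100% organic over 17 min. Ion-trap MSn detection.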

[9] = target: Cytochrome P450 3A4 (Homo sapiens, UniProt P08684); test: Drug level in human recombinant CYP3A4 treated with 10 uM 20(S)-ginsenoside Rh2 for 60 mins by MS2 spectra; assay type: ADME; details: recombinant enzyme, 1 h; summary of the method: as §3
Chain of Cytochrome P450 3A4 (P08684 whole entry): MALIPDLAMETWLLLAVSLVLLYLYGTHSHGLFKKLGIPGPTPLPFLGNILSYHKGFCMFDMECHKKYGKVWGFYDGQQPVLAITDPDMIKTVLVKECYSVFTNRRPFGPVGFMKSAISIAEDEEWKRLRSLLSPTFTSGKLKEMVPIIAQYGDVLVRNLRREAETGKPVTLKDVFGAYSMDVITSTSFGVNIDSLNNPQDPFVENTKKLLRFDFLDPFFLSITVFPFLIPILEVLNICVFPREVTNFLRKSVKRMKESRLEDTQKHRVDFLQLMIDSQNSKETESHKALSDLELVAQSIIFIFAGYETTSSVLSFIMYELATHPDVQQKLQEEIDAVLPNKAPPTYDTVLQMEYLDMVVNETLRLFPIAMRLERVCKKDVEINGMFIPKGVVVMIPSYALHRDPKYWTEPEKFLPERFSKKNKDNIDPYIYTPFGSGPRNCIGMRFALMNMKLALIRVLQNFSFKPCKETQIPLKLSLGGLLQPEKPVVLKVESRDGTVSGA

[10] = tested on: Liver; test: Drug level in CD-1 mouse liver microsomes treated with 10 uM 20(S)-ginsenoside Rh2 for 60 mins by MS2 spectra; assay type: ADME; details: 1 h; summary of the method: as §2
[11] = tested on: Liver; test: Retention time in human liver S9 fraction treated with 10 uM 20(S)-ginsenoside Rh2 by MS2 spectra; assay type: ADME, subcellular; summary of the method: as §4
[12] = tested on: Liver microsome; test: Drug level in human liver microsomes treated with 10 uM 20(S)-ginsenoside Rh2 for 60 mins by MS2 spectra; assay type: ADME; details: 1 h; summary of the method: as §2
[13] = tested on: Liver microsome; test: Drug level in Sprague-Dawley rat liver microsomes treated with 10 uM 20(S)-ginsenoside Rh2 for 60 mins by MS2 spectra; assay type: ADME; details: 1 h; summary of the method: as §2

SMILES	Drug metabolism [1]	Drug metabolism [2]	Drug metabolism [3]	Drug metabolism [4]	Drug metabolism [5]	Drug metabolism [6]	Drug metabolism [7]	Retention_time [8]	Drug metabolism [9]	Drug metabolism [10]	Retention_time [11]	Drug metabolism [12]	Drug metabolism [13]
C/C(C=O)=C\CC[C@](C)(O)[C@H]1CC[C@]2(C)[C@@H]1[C@H](O)C[C@@H]1[C@@]3(C)CC[C@H](O[C@@H]4O[C@H](CO)[C@@H](O)[C@H](O)[C@H]4O)C(C)(C)[C@@H]3CC[C@]12C	metabolite_not_detected	metabolite_not_detected	metabolite_not_detected	–	–	–	–	–	–	–	–	–	–
C/C(=C/CC[C@](C)(O)[C@H]1CC[C@]2(C)[C@@H]1[C@H](O)C[C@@H]1[C@@]3(C)CC[C@H](O[C@@H]4O[C@H](CO)[C@@H](O)[C@H](O)[C@H]4O)C(C)(C)[C@@H]3CC[C@]12C)CO	–	–	–	metabolite_detected	metabolite_detected	metabolite_detected	metabolite_detected	18.3 min	metabolite_detected	metabolite_detected	18.3 min	metabolite_detected	metabolite_detected
CC(C)(O)[C@@H]1CC[C@@](C)([C@H]2CC[C@]3(C)[C@@H]2[C@H](O)C[C@@H]2[C@@]4(C)CC[C@H](O[C@@H]5O[C@H](CO)[C@@H](O)[C@H](O)[C@H]5O)C(C)(C)[C@@H]4CC[C@]23C)O1	–	–	–	metabolite_detected	metabolite_detected	metabolite_detected	metabolite_detected	18.9 min	metabolite_detected	metabolite_detected	18.9 min	metabolite_detected	metabolite_detected
CC1(C)O[C@H]1CC[C@](C)(O)[C@H]1CC[C@]2(C)[C@@H]1[C@H](O)C[C@@H]1[C@@]3(C)CC[C@H](O[C@@H]4O[C@H](CO)[C@@H](O)[C@H](O)[C@H]4O)C(C)(C)[C@@H]3CC[C@]12C	–	–	–	metabolite_detected	metabolite_detected	metabolite_not_detected	metabolite_detected	20 min	metabolite_detected	metabolite_detected	20 min	metabolite_detected	metabolite_detected
CC(C)(O)[C@H]1CC[C@@](C)([C@H]2CC[C@]3(C)[C@@H]2[C@H](O)C[C@@H]2[C@@]4(C)CC[C@H](O[C@@H]5O[C@H](CO)[C@@H](O)[C@H](O)[C@H]5O)C(C)(C)[C@@H]4CC[C@]23C)O1	–	–	–	metabolite_detected	metabolite_detected	metabolite_not_detected	metabolite_detected	20.2 min	metabolite_detected	metabolite_detected	20.2 min	metabolite_detected	metabolite_detected
C/C(=C/CC[C@](C)(O)[C@H]1CC[C@]2(C)[C@@H]1[C@H](O)C[C@@H]1[C@@]3(C)CC[C@H](O[C@@H]4O[C@H](CO)[C@@H](O)[C@H](O)[C@H]4O)C(C)(C)[C@@H]3CC[C@]12C)C(=O)O	–	–	–	metabolite_not_detected	metabolite_detected	metabolite_not_detected	metabolite_detected	13.2 min	metabolite_detected	metabolite_detected	13.2 min	metabolite_detected	metabolite_detected
C/C(=C\CC[C@](C)(O)[C@H]1CC[C@]2(C)[C@@H]1[C@H](O)C[C@@H]1[C@@]3(C)CC[C@H](O[C@@H]4O[C@H](CO)[C@@H](O)[C@H](O)[C@H]4O)C(C)(C)[C@@H]3CC[C@]12C)C(=O)O	–	–	–	metabolite_not_detected	metabolite_detected	metabolite_not_detected	metabolite_detected	14 min	metabolite_detected	metabolite_not_detected	14 min	metabolite_detected	metabolite_detected
CC1(C)[C@@H](O[C@@H]2O[C@H](CO)[C@@H](O)[C@H](O)[C@H]2O)CC[C@]2(C)[C@H]3C[C@@H](O)[C@@H]4[C@@H]([C@@](C)(O)CCC=C(CO)CO)CC[C@@]4(C)[C@]3(C)CC[C@@H]12	–	–	–	metabolite_detected	metabolite_detected	metabolite_not_detected	metabolite_detected	12.2 min	metabolite_detected	metabolite_detected	12.2 min	metabolite_detected	metabolite_detected
CC1(C)[C@@H](O[C@@H]2O[C@H](CO)[C@@H](O)[C@H](O)[C@H]2O)CC[C@]2(C)[C@H]3C[C@@H](O)[C@@H]4[C@@H]([C@@](C)(O)CC[C@@H]5O[C@@]5(C)CO)CC[C@@]4(C)[C@]3(C)CC[C@@H]12	–	–	–	metabolite_not_detected	metabolite_detected	metabolite_not_detected	metabolite_detected	15.6 min	metabolite_detected	metabolite_detected	15.6 min	metabolite_detected	metabolite_detected
CC(O)(CO)[C@@H]1CC[C@@](C)([C@H]2CC[C@]3(C)[C@@H]2[C@H](O)C[C@@H]2[C@@]4(C)CC[C@H](O[C@@H]5O[C@H](CO)[C@@H](O)[C@H](O)[C@H]5O)C(C)(C)[C@@H]4CC[C@]23C)O1 (stereo partly drawn)	–	–	–	metabolite_not_detected	metabolite_detected	metabolite_not_detected	metabolite_detected	16.2 min	metabolite_detected	metabolite_detected	16.2 min	metabolite_detected	metabolite_detected
CC(O)(CO)[C@H]1CC[C@@](C)([C@H]2CC[C@]3(C)[C@@H]2[C@H](O)C[C@@H]2[C@@]4(C)CC[C@H](O[C@@H]5O[C@H](CO)[C@@H](O)[C@H](O)[C@H]5O)C(C)(C)[C@@H]4CC[C@]23C)O1 (stereo partly drawn)	–	–	–	metabolite_not_detected	metabolite_detected	metabolite_not_detected	metabolite_detected	16.7 min	metabolite_detected	metabolite_detected	16.7 min	metabolite_detected	metabolite_detected
